From ChEMBL document CHEMBL1141377 (J Nat Prod, 2007)
Activity calls are given as the source filed them. The calls are words filed in the database; no cut-off is given here.

Legend:
20S proteasome = test: Inhibition of human 20S proteasome; type: subcellular
[1] = Stability in neutral pH after 24 hrs; type: physicochemical; conditions: read-out: Stability
Outline: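 Compound solutions in 20% MeOH incubated in horse serum or water at pH 7 for 24 h. Recovery estimated by HPLC.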

Trypsin (Homo sapiens) = Trypsin (Homo sapiens) (UniProt P07477+P07478+P35030); test: Inhibition of trypsin up to 100 uM; type: protein assay
Homo sapiens = species on record: Homo sapiens; test: Inhibition of chymotrypsin up to 100 uM
[2] = Stability in neutral pH after 48 hrs; type: physicochemical; conditions: read-out: Stability
NCI-H460 = test: Cytotoxicity against human H460 cell line; type: functional, cell-based
MDA-MB-231 = test: Cytotoxicity against human MDA-MB-231 cell line; type: functional, cell-based
PBMC = test: Inhibition of LPS-induced TNFalpha production in human PBMC; type: functional, cell-based
Outline: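 Human PBMC isolated from heparinized healthy-donor blood on 80% Percoll, washed twice in PBS, in RPMI1640 with 10% heat-inactivated FCS. Cells preincubated 1 h with compound or DMSO (final 0.1%), then stimulated with LPS (1 μg/mL). After overnight culture, supernatant TNF-α measured. IC50 reported.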

HCT-116 = test: Cytotoxicity against human HCT116 cell line; type: cell-based
[3] = Stability in alkaline pH after 48 hrs; type: physicochemical; conditions: read-out: Stability

Row | Structure (SMILES) | IC50 (20S proteasome) [nM] | remaining at 24 h [1] [%] | Activity (Trypsin (Homo sapiens)) | Activity (Homo sapiens) | remaining at 48 h [2] [%] | IC50 (NCI-H460) [nM] | IC50 (MDA-MB-231) [nM] | IC50 (PBMC) [nM] | Activity (HCT-116) [nM] | remaining at 48 h [3] [%]
1 | CCCCCC[C@H]1C(=O)N[C@@]2(C[C@@H]3C=CCCC3)C(=O)O[C@@]12C [CINNABARAMIDE C] | 12 | 50 | inactive | inactive | – | – | – | – | – | –
2 | CCCCCC(O)[C@H]1C(=O)N[C@@]2([C@@H](O)[C@@H]3C=CCCC3)C(=O)O[C@@]12C (stereo partly specified) [CINNABARAMIDE B] | 245 | 50 | inactive | inactive | – | – | – | – | – | –
3 | CCCCCC[C@H]1C(=O)N[C@](C(=O)O)([C@@H](O)[C@@H]2C=CCCC2)[C@@]1(C)O [CINNABARAMIDE E] | 136 | – | inactive | inactive | – | – | – | – | – | –
4 | CCCCCC[C@H]1C(=O)N[C@](C(=O)SC[C@H](NC(C)=O)C(=O)O)([C@@H](O)[C@@H]2C=CCCC2)[C@@]1(C)O [CINNABARAMIDE F] | 6 | – | inactive | inactive | > 90 | – | – | – | – | –
5 | CCCCCC(O)[C@H]1C(=O)N[C@](C(=O)O)([C@@H](O)[C@@H]2C=CCCC2)[C@@]1(C)O (stereo partly specified) [CINNABARAMIDE D] | 100 | – | inactive | inactive | – | – | – | – | – | –
6 | CCCCCC[C@H]1C(=O)N[C@@]2([C@@H](O)[C@@H]3C=CCCC3)C(=O)O[C@@]12C [CINNABARAMIDE A] | 1 | 50 | inactive | inactive | – | 1000 | 1000 | 500 | 10 | –
7 | CCCCCC[C@H]1C(=O)N[C@](C(=O)SC[C@H](NC(C)=O)C(=O)OC)([C@@H](O)[C@@H]2C=CCCC2)[C@@]1(C)O [CINNABARAMIDE G] | 0.6 | – | inactive | inactive | 90 | – | – | – | – | 45
